Screening data: PubChem, several laboratories
Sampled rows, rich in hits. Any-hit rate of the full collection: about 1.9%.
proCasp7 act = procaspase-7 activators, primary screen, counter-screen for procaspase-3 activator project, biochemical, absorbance, HTS, human; Caspase-7 (Homo sapiens), P55210; recombinant procaspase-7, Ac-DEVD-pNA absorbance 405 nm; D23A/D198A/D206A triple mutant, cannot self-cleave; scale: DMSO 0, 5 µM enzyme 100; activation, % at 8.5 µM; hit rate 0.093% among 330,000;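 active means percent activation above the screen-wide mean plus 3 SD, cut at about 25% in these data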
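System: Uncleavable procaspase-7 mutant enzyme; Amount: 2 µM procaspase-7 mutant as dispensed; Schedule: 1 h compound preincubation, 2 h substrate cleavage, 25 °C; Measured by: 405 nm absorbance of p-nitroaniline; Evaluation: percent activation from buffer-corrected 0–120 min absorbance change; Control set: low DMSO alone, high DMSO plus 5 µM PC-7.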
HGIII-sPLA2 inh = human group III sPLA2 inhibitors, primary screen, biochemical, QFRET, BODIPY PC-A2 liposome substrate | Group 3 secretory phospholipase A2 (Homo sapiens), Q9NZ20 | QFRET BODIPY PC-A2 liposome hydrolysis, fluorescence | inhibition, % at 12.2 µM | hit rate 0.56% among 370,000 | AID 743126, 2013;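 active means inhibition above mean plus 3 SD of compounds lying within the high and low control bounds, cut at about 19% in these data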;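 further: 0% = median of test compound wells and 100% = no enzyme DMSO wells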
proCasp3 act = activators of human procaspase-3 D3A mutant, primary screen, biochemical, absorbance, PC-3 D3A mutant, single concentration. Caspase-3 (Homo sapiens), P42574. recombinant procaspase-3 D3A, Ac-DEVD-pNA absorbance 405 nm. activation, % at 8.5 µM. hit rate 0.11% among 330,000;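 active means activation above the mean of all tested compounds plus 3 SD, cut at about 21% in these data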;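 further: 0% = DMSO alone and 100% = DMSO wells spiked with extra 5 µM PC-3 D3A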
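Technique: 405 nm absorbance of p-nitroaniline, reads at 0 and 120 min; Test system: Procaspase-3 D3A mutant; Incubation: 1 h enzyme-compound preincubation, then 2 h substrate reaction, 25 °C; Repeats: singlicate, each compound tested once; Benchmarks: low control DMSO wells, high control DMSO plus 5 µM PC-3 D3A.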
Arr AP2 block = inhibitors of beta-arrestin/AP2 binding, primary screen, biochemical, GPCR trafficking, flow cytometry; FITC-arrestin peptide / GST-AP2 beads; AP2 beta2 appendage carries R879A mutation; hit rate 0.31% among 340,000; inhibition, % at 10 µM;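 active means inhibition above a set limit, near 3 SD of compounds lacking own fluorescence, cut at about 54% in these data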;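 further: plate controls were DMSO wells for no effect and 5 µM unlabelled arrestin peptide for full effect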
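Measured by: flow cytometry, FL1 (488/535 nm); Material: AP2 appendage R879A on GSH beads; Evaluation: percent response; Timing: pre-incubation 12 min, peptide binding 1 h, room temperature; Also added: 50 nM FITC-arrestin peptide; Medium: PBS with 0.05% Tween 20 and 0.1% BSA.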
PLCg1 inh = PLC-gamma1 enzyme inhibitors, primary screen, biochemical, fluorescence, purified enzyme | 1-phosphatidylinositol 4,5-bisphosphate phosphodiesterase gamma-1 (Homo sapiens), P19174 | fluorogenic substrate | inhibition, % at 12.2 µM | hit rate 0.84% among 370,000; in the data active means inhibition above about 9.5%
PLCb3 inh = human PLC-beta3 inhibitors, primary screen, biochemical, fluorescence; 1-phosphatidylinositol 4,5-bisphosphate phosphodiesterase beta-3 (Homo sapiens), Q01970; Purified PLC-beta3, fluorogenic substrate; inhibition, % at 12.2 µM; hit rate 0.18% among 370,000; in the data active means inhibition above about 11%;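 further: 0% = median of compound wells on plate and 100% = full blocker control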
Arr-AP2 CP1 = inhibitors of arrestin peptide binding to AP2, confirmation, biochemical, cherry pick 1, flow cytometry beads; shares compounds with Arr AP2 block; GST-AP2 beads, FITC arrestin peptide binding; GST-fused beta2-adaptin appendage, R879A mutant; inhibition, % at 10 µM; hit rate 2% among 1,300;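 active means inhibition above a set limit, roughly 3 SD of non-fluorescent compound noise, cut at about 38% in these data; inactive means inhibition at or below that limit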;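 further: loss of bead fluorescence from 50 nM FITC arrestin peptide bound to appendage; 0% = negative control wells and 100% = excess unlabelled arrestin peptide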
GST-FITC bead = GST-fluorescein capture on glutathione beads, confirmation, artefact control for arrestin-AP2 inhibitor project, biochemical, cherry pick 1, flow cytometry | shares compounds with Arr AP2 block | GST-fluorescein binding to GSH beads, fluorescence, counter-screen | inhibition, % at 10 µM | hit rate 2% among 1,300 | AID 588338, 2011;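 active means inhibition above 50%, about 3 SD of the inhibition seen with non-fluorescent compounds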;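 further: fluorescein maleimide labelled GST captured on 4 micron glutathione beads; higher means more loss of bead fluorescence from quenching or blocked binding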
Active calls of the source: *; i = inactive; · = no result shown.

SMILES | proCasp7 act | HGIII-sPLA2 inh | proCasp3 act | Arr AP2 block | PLCg1 inh | PLCb3 inh | Arr-AP2 CP1 | GST-FITC bead
CCCNc1nc(NCC)nc(OC)n1 | 0 | -1 | 3 | 64* | -1 | -1 | 13 | -6
CNc1ccc(C(=O)OCC(=O)NCc2ccc3c(c2)OCO3)cc1[N+](=O)[O-] | -10 | 4 | 5 | 96* | 3 | -6 | -3 | 1
O=C(Cc1ccccc1C(=O)O)Nc1cccc2ccccc12 | -6 | -2 | -4 | 60* | -80 | -109 | 6 | -4
CC(C(=O)Nc1ccc2c(c1)OCO2)c1ccc([N+](=O)[O-])cc1 (stereo not drawn) | 0 | -6 | 11 | 65* | 2 | 2 | 2 | -2
COc1ccc(NS(=O)(=O)c2cc(NC(=O)c3cccc(OCc4c(C)noc4C)c3)ccc2OC)cc1 | 2 | -19 | -1 | 2 | 5 | 0 | · | ·
COc1ccc(NC(=O)COC(=O)CCC2CCCCC2)cc1 | -7 | 1 | 2 | 6 | -4 | -6 | · | ·
C=CCOC(=O)Nc1nc(CCNC(=O)OC(C)(C)C)c(C(=O)O)s1 | · | 13 | · | · | 2 | 1 | · | ·
COC(=O)[C@H](CC(C)C)N(Cc1cn(CC2CCCCC2)nn1)S(=O)(=O)c1ccccc1Br | · | 3 | · | · | 4 | 2 | · | ·
Cc1ccnc2nc(C(=O)OCC(=O)Nc3ccccc3C(C)(C)C)nn12 | 13 | 3 | 0 | -1 | 3 | 1 | · | ·
CC(=O)Oc1ccc(-c2ccc(C(=O)OCC(=O)c3c(N)n(C)c(=O)n(C)c3=O)cc2)cc1 | 11 | -37 | 4 | 2 | -21 | -32 | · | ·
CN(C)S(=O)(=O)Oc1ccc(C(=O)Nc2ccc([N+](=O)[O-])cc2)cc1 | -2 | -2 | 6 | 0 | 3 | 2 | · | ·
O=C(C[C@H]1C[C@H](C(=O)N2CCCCC2)[C@@]2(CCc3ccccc3)c3[nH]c4cc(-c5ccco5)ccc4c3CCN2C1=O)NCCC1=CCCCC1 | -11 | · | -6 | 57* | · | · | -3 | -6
Cc1ccccc1NC1=NS(=O)(=O)c2ccccc21 | 5 | -1 | -4 | -4 | 2 | 2 | · | ·
COc1cccc(C(=O)Nc2ccc(NC(=O)c3ccco3)c(Cl)c2)c1 | 5 | -11 | 4 | 56* | -3 | 10 | 1 | -6
CCCc1cc(=O)[nH]c(SCC(=O)c2c[nH]c3ccccc23)n1 | 9 | -4 | 2 | 54* | -7 | -4 | 4 | 4
O=C(NC1CCCC1)C(C1CC1)n1c(C2CC2)nc2ccccc21 (stereo not drawn) | · | 6 | · | · | -1 | 0 | · | ·
Cc1noc(/C=C/N(C)C)c1S(=O)(=O)N1CCN(c2ccc(F)cc2)CC1 | 2 | 12 | 3 | 12 | -1 | -10 | · | ·
O=S(=O)(CC1NCc2cc(F)ccc21)NC1CCCC1 (stereo not drawn) | · | 17 | · | · | -8 | -17 | · | ·
Nc1nc(-c2ccccc2)nc2sc3c(c12)CCCC3 | 9 | 12 | -3 | 65* | -47 | -63 | 21 | -3
CCCCNC(=O)C[C@H]1C(=O)N(Cc2ccc(OC)cc2)C2=CCCCC[C@@]21C(=O)OC | · | -6 | · | · | 1 | 3 | · | ·
O=C(/C=C/c1cccs1)NNC(=O)c1cccc([N+](=O)[O-])c1 | -5 | 1 | -7 | 6 | 5 | -1 | · | ·
Cn1c(N)c(C(=O)COC(=O)c2ccc(F)cc2Cl)c(=O)n(C)c1=O | 16 | -1 | -9 | -12 | 0 | -6 | 11 | 7
C[C@@H](C(=O)Nc1ccc2c(c1)OCCO2)n1c(=O)[nH]c2ccccc2c1=O | 1 | 8 | -8 | -9 | -1 | -9 | 6 | -1
CC1=NN(C(N)=S)C(=O)C1N=Nc1cccc(Cl)c1 (stereo not drawn) | 5 | -3 | 1 | 10 | 3 | 0 | · | ·
COc1cc2c(c(OC)c1OC)C1(CCCCC1)CC2NS(=O)(=O)C(C)C (stereo not drawn) | · | 6 | · | · | 0 | 0 | · | ·
SMILES | proCasp7 act | HGIII-sPLA2 inh | proCasp3 act | Arr AP2 block | PLCg1 inh | PLCb3 inh | Arr-AP2 CP1 | GST-FITC bead
COc1ccc(-n2c(SCC(=O)O)nc3sc4c(c3c2=O)CCCC4)cc1 | 0 | -2 | 6 | 59* | 2 | -1 | -4 | 0
N[C@H](C(=O)N1CCC[C@@H]1C(=O)N1CCC2CCN(S(=O)(=O)c3ccccc3)CC21)c1ccccc1 (stereo partly drawn) | · | 14 | · | · | 6 | 9 | · | ·
Cc1cc(C)n(CC(=O)O)c(=O)c1[N+](=O)[O-] | 9 | 4 | -1 | 66* | 2 | -6 | -11 | -2
COc1ccc(C2CC(c3cccc(Cl)c3)=NN2c2ccc(S(N)(=O)=O)cc2)cc1 (stereo not drawn) | -4 | -16 | 15 | -15 | i | i | · | ·
Cc1cccc(NC(=O)c2cccc(S(=O)(=O)Nc3ccccc3C(=O)O)c2)c1 | 7 | -47 | 3 | 58* | 1 | -7 | -8 | -7
CCCn1c(SCC(=O)Nc2ccc(F)c(Cl)c2)nc(O)cc1=O | 10 | 10 | -1 | 55* | 2 | -10 | -7 | -6
O=C(NC1=NCCS1)c1ccc(Cl)c(S(=O)(=O)N2CCOCC2)c1 | 7 | -1 | 1 | 57* | 2 | 4 | -1 | -13
COC(=O)c1ccc2nc(-c3ccc(C)cc3)c(CC(C)(C)C)n2c1 | · | -7 | · | · | 3 | 1 | · | ·
CCCC(=O)N1CCC(C(=O)NC2CCCc3ccccc32)CC1 (stereo not drawn) | · | 1 | · | · | 9 | 6 | · | ·
O=C(/C=C/c1ccc(F)cc1)Nc1ccc(S(=O)(=O)N2CCOCC2)cc1 | 7 | 4 | 7 | 54* | 0 | -5 | -6 | 10
